# Laboratory results published in the M2OR odorant receptor database.
# Numbering of substitutions follows the chain as printed.
# How the values were obtained:
# Details in all cases: stereoisomer not certain
# OR2W3 (Homo sapiens) = target: T1, OR2W3 (Homo sapiens) (UniProt Q7Z3T1)
# T1 sequence (whole entry): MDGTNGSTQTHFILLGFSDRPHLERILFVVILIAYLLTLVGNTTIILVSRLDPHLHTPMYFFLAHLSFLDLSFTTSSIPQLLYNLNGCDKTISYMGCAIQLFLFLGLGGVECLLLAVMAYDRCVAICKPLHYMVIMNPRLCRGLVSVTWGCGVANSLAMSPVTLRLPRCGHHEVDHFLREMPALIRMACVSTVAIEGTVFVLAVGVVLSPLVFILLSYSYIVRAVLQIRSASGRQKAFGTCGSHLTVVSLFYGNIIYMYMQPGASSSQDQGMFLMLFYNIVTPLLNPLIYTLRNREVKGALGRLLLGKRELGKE
# Method in brief: (§1)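 Each entry records the cell line, G-protein, co-transfected protein and tags used. Methods varied with the source, often transient luciferase assays in mammalian cell lines. A receptor–molecule pair is called responsive (active) if the original authors judged its signal statistically different from baseline and non-responsive (inactive) otherwise.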
# OR2W5P (Homo sapiens) = target: T2, OR2W5P (Homo sapiens) (UniProt A6NFC9)
# T2 sequence (whole entry): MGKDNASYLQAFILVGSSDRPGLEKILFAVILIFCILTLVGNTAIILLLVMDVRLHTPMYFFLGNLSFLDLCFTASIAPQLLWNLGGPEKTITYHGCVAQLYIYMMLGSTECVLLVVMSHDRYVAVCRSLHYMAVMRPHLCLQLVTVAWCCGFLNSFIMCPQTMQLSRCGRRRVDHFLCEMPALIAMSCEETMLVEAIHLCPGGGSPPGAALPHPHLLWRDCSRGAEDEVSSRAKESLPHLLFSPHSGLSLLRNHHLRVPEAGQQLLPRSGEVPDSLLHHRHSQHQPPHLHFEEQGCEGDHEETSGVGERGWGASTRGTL
# Method in brief: as §1
# OR2Y1 (Homo sapiens) = target: T3, OR2Y1 (Homo sapiens) (UniProt Q8NGV0)
# T3 sequence (whole entry): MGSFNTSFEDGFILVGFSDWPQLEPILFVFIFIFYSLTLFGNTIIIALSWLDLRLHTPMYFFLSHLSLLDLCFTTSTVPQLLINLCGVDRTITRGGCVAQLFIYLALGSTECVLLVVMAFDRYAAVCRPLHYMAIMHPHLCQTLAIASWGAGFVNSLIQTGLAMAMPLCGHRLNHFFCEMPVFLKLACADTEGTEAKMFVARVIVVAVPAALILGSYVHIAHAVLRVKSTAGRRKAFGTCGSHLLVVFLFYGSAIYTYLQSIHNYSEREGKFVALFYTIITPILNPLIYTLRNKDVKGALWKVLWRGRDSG
# Method in brief: as §1
# OR2Z1 (Homo sapiens) = target: T4, OR2Z1 (Homo sapiens) (UniProt Q8NG97)
# T4 sequence (whole entry): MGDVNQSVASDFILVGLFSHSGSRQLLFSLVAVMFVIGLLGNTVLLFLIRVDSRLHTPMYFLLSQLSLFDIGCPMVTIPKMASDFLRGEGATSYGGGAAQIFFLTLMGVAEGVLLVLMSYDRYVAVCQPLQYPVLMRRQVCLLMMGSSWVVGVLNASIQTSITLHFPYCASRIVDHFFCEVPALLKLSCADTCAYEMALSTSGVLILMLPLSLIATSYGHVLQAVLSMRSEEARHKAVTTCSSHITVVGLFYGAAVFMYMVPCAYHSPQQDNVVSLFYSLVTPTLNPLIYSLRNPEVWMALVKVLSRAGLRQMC
# Method in brief: as §1
# OR3A1 (Homo sapiens) = target: T5, OR3A1 (Homo sapiens) (UniProt P47881)
# T5 sequence (whole entry): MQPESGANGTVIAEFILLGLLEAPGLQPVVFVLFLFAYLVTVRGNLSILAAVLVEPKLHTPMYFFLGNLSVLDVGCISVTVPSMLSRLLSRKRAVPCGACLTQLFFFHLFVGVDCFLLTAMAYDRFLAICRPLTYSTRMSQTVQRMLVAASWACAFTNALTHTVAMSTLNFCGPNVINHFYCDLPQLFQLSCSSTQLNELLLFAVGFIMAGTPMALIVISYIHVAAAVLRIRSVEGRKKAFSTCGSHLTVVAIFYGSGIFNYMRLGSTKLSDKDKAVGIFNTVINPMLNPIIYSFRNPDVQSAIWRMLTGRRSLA
# Method in brief: as §1
# OR3A2 (Homo sapiens) = target: T6, OR3A2 (Homo sapiens) (UniProt P47893)
# T6 sequence (whole entry): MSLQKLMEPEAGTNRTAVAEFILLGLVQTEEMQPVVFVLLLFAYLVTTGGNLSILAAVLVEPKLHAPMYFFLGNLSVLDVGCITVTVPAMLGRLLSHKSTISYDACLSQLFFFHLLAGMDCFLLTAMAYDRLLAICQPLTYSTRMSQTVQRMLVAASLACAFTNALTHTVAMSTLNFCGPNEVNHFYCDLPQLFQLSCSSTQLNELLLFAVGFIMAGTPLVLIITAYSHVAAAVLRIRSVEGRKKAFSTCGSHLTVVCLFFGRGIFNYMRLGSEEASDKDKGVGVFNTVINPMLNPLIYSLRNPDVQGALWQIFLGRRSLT
# Method in brief: as §1
# OR3A3 (Homo sapiens) = target: T7, OR3A3 (Homo sapiens) (UniProt P47888)
# T7 sequence (whole entry): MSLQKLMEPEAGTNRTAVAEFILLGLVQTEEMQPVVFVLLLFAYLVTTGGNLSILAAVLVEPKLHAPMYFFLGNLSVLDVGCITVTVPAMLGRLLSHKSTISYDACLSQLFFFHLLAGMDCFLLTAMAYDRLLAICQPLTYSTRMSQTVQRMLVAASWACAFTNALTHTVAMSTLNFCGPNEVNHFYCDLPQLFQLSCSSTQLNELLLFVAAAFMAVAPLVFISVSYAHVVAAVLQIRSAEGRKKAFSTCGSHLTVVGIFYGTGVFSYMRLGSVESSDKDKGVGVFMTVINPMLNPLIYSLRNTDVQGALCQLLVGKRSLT
# Method in brief: as §1
# OR2Y1 = system: T8, OR2Y1
# T8 sequence (whole entry): T3 sequence (whole entry) with V200L
# Method in brief: as §1
# OR3A1 = system: T9, OR3A1
# T9 sequence (whole entry): T5 sequence (whole entry) with R125Q
# Method in brief: as §1
# OR3A2 R317K = system: T10, OR3A2 R317K
# T10 sequence (whole entry): T6 sequence (whole entry) with R317K
# Method in brief: as §1
SMILES,odorant receptor agonist call (OR2W3 (Homo sapiens)),odorant receptor agonist call (OR2W5P (Homo sapiens)),odorant receptor agonist call (OR2Y1 (Homo sapiens)),odorant receptor agonist call (OR2Z1 (Homo sapiens)),odorant receptor agonist call (OR3A1 (Homo sapiens)),odorant receptor agonist call (OR3A2 (Homo sapiens)),odorant receptor agonist call (OR3A3 (Homo sapiens)),odorant receptor agonist call (OR2Y1),odorant receptor agonist call (OR3A1),odorant receptor agonist call (OR3A2 R317K)
CCC(S)C(C)CO (stereo unspecified),inactive,inactive,inactive,inactive,inactive,inactive,inactive,,,
CC1=C(O)C(=O)OC1C (stereo unspecified),inactive,inactive,inactive,inactive,inactive,inactive,inactive,inactive,inactive,inactive
CCCC(S)CCOC(C)=O (stereo unspecified),inactive,inactive,inactive,inactive,inactive,inactive,inactive,inactive,inactive,inactive
CCCCCC(=O)C(C)C(C)=O (stereo unspecified),inactive,inactive,inactive,inactive,inactive,inactive,inactive,,,
CC(C=O)=Cc1ccccc1,,,,,inactive,,,,,
COc1ccc(CC(C)C=O)cc1 (stereo unspecified),,,,,active,,,,,
CCCCCCC=CCCC=O,inactive,inactive,inactive,inactive,inactive,inactive,inactive,inactive,inactive,inactive
CCCCCCCCCC(C)C=O (stereo unspecified),,,,,inactive,,,,,
OCCc1ccccc1,,,,,inactive,,,,,
CCCCOCC(C)O (stereo unspecified),inactive,,,,,,,,,
CCCCCC1=C(C)CCC1=O,,,,,active,,,,,
CC(=O)OCc1ccc2c(c1)OCO2,,,,,inactive,,,,,
CCC1OC(C)=C(O)C1=O (stereo unspecified),inactive,inactive,inactive,inactive,inactive,inactive,inactive,inactive,inactive,inactive
CC1=NC(C)C(C)S1 (stereo unspecified),inactive,inactive,inactive,inactive,inactive,inactive,inactive,inactive,inactive,inactive
CC1=C(O)C(=O)C(C)O1 (stereo unspecified),inactive,inactive,inactive,inactive,inactive,inactive,inactive,inactive,inactive,inactive
